Measurements gathered from unrelated publications.
Lines come from different studies, so protocols differ.
Target: Tyrosine-protein kinase Mer (MERTK, Homo sapiens, UniProt Q12866)
Residues used in one study (Q12866 21-999): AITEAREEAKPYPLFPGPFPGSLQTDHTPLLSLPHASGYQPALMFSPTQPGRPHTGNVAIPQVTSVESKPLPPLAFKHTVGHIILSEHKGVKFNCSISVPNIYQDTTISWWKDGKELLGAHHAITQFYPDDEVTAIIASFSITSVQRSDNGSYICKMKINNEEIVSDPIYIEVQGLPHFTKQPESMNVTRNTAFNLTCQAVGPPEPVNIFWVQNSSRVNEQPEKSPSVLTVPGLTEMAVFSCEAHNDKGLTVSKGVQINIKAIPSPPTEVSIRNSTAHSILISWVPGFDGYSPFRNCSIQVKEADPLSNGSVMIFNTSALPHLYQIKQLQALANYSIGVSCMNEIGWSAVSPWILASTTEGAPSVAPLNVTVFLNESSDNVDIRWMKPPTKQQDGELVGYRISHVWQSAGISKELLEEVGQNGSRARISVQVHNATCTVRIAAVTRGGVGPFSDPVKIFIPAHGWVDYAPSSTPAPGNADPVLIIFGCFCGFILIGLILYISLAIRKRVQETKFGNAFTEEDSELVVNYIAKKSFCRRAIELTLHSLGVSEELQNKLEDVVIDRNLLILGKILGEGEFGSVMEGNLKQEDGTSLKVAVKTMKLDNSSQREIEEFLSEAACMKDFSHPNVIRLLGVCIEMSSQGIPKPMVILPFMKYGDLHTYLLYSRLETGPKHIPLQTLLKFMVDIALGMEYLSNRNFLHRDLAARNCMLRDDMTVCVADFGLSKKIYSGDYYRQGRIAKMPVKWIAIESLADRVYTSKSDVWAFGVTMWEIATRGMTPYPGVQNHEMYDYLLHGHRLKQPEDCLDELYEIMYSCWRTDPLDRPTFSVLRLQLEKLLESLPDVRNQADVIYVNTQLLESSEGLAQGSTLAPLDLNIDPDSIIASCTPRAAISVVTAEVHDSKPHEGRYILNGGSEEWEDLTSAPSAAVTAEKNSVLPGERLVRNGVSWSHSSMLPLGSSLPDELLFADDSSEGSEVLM

With `N#CC1(c2ccccn2)CCN(Cc2cc(C(=O)O)c(=O)n3ccccc23)CC1` the remaining binding was 100% (cell-free assay, competition with immobilised ligand; 1 µM).
`COc1ncccc1-c1cnn2ccc(N3CCN(C(=O)OC(C)C)CC3)nc12` has a remaining binding of 100% (binding, competition with immobilised ligand; 1 µM).
The inhibition of `COc1cc(Nc2ncc(F)c(Nc3ccc4c(n3)NC(=O)C(C)(C)O4)n2)cc(OC)c1OC` is reported as 100% (binding, competition with immobilised ligand; 10 µM).
`CC(C)(C)c1cc(C=C(C#N)C#N)cc(Br)c1O` has a remaining activity of 97.3% (enzyme activity, inhibitor; 0.5 µM).
`C#Cc1n[nH]c2c(-c3cn(C(C)c4ccccn4)c(=O)[nH]c3=O)cc(F)cc12` (centres unmarked) gave an inhibition of 99.6% (enzyme activity, inhibitor; 1 µM).
`Nc1ncc(-c2nc(N3CCOCC3)nc(N3CCOCC3)n2)c(C(F)F)n1` has a remaining binding of 87% (binding, competition with immobilised ligand; 10 µM).
With `O=c1[nH]c2ccccc2n1C1CCN(Cc2ccc(-c3[nH]c4cc5ncnc5cc4nc3-c3ccccc3)cc2)CC1` the remaining signal was 96.2% (cell-free assay; 0.5 µM).
For `Cn1cc(-c2cc(F)cc(N3CCn4c(cc5c4CCCC5)C3=O)c2CO)cc(Nc2ccc(N3CCN(C4COC4)CC3)cn2)c1=O`, the inhibition was 11% (enzyme activity, inhibitor; 0.1 µM).
For `Cc1nn(C)cc1-c1nc2c(N3CCN(Cc4ccc(Cl)cc4)CC3)c(Cl)cnc2[nH]1`, the remaining binding was 100% (binding, competition with immobilised ligand; 1 µM).
With `Cn1cncc1[C@@](O)(COc1ccc(C#N)cc1-c1ccc(OC(F)(F)F)cc1)c1ccc(C#N)cc1` the remaining binding was 69% (cell-free assay, competition with immobilised ligand; 1 µM).
The inhibition of `Cn1cc(-c2cccc(N3CCc4c(sc5c4CC(C)(C)C5)C3=O)c2CO)cc(Nc2ccncn2)c1=O` is reported as 1% (enzyme activity, inhibitor; 1 µM).
